Results published in ChEMBL document CHEMBL4038331 (J Med Chem, 2017).
Activity calls are given as the source filed them. The calls are words filed in the database; no cut-off is given here.

Assays:
Liver [1] = assay: Ratio of drug level in rat liver intra-mitochondria to extra-mitochondria at 1 uM in presence of succinate/valinomycin by TPP+-based electrode assay; assay type: ADME, tissue-based
Method in brief: (§1)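 TPP+-selective electrode with rat liver mitochondria (0.5 mg/mL) in 120 mM KCl, 10 mM HEPES pH 7.2, 1 mM EGTA at 37 °C with rotenone 1.5 μM. Five 1 μM additions calibrated the electrode, then succinate 10 mM was added, then valinomycin 0.2 μg/mL. The accumulation ratio assumed a matrix volume of ~0.5 μL/mg with a binding correction.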

[2] = Antioxidant activity assessed as GO radical scavenging activity measured for 30 mins in absence of light; assay type: functional
Method in brief: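 Ethanolic GO• (5 mM stock) diluted to absorbance 1.00 ± 0.02 at 428 nm. Test solutions (5–75 μM in ethanol) were added in triplicate and read at 428 nm at room temperature. Inhibition was taken against an ethanol blank (100% radical).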

HepG2 [3] = assay: Cytotoxicity against human HepG2 cells assessed as chromatin condensation at 100 uM after 48 hrs Hoechst 33342-staining based epifluorescence microscopic analysis; assay type: cell-based; conditions: hepg2, 48 h
Method in brief: (§2)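 HepG2 cells on coverslips (8 × 10^4 cells/2 mL) were treated 48 h. In the last 30 min, cells were stained with TMRM (100 nM) and Hoechst 33342 (1 μg/mL) in HBSS pH 7.4 at 37 °C in the dark. Live cells were imaged by fluorescence microscopy, four random fields per well, three experiments.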

Liver [4] = assay: Induction of basal respiration in rat liver mitochondria measured 5 mins after ADP phosphorylation in presence of succinate; assay type: functional
Method in brief: (§3)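 Glutamate/malate (10/5 mM) or succinate (5 mM) was the substrate, with compound 2.5–10 μM for 5 min (state 2). ADP was added (125 nmol glutamate/malate; 75 nmol succinate), then oligomycin 2 μg/mL, then FCCP 1 μM. RCR and ADP/O were calculated. Seven experiments.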

Liver [5] = assay: Drug uptake in rat liver intra-mitochondria at 1 uM in presence of succinate/valinomycin by TPP+-based electrode assay; assay type: ADME, tissue-based; method in brief: as §1
Liver [6] = assay: Drug uptake in rat liver extra-mitochondria at 1 uM in presence of succinate/valinomycin by TPP+-based electrode assay; assay type: ADME, tissue-based; method in brief: as §1
HepG2 [7] = assay: Antioxidant activity in human HepG2 cells assessed as reduction in FeSO4-induced cell toxicity at 100 uM preincubated for 1 hr followed by FeSO4 addition for 48 hrs by SRB assay; assay type: functional, cell-based
Method in brief: (§4)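 HepG2 cells, grown in high-glucose DMEM with 10% FBS at 37 °C and 5% CO2, seeded at 2 × 10^4 cells/500 μL. Cells were preincubated with compound, then given 250 μM FeSO4 or 250 μM H2O2. Cell mass was read by SRB (fixed, stained, OD 540 nm) as % of untreated control. Four independent experiments.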

HepG2 [8] = assay: Antioxidant activity in human HepG2 cells assessed as intracellular GSH content per ug of protein at 100 uM after 48 hrs by HPLC analysis (reference value: 17.81 nmol); assay type: functional
HepG2 [9] = assay: Cytotoxicity against human HepG2 cells assessed as reduction in cell density at 0.5 to 100 uM after 48 hrs by SRB assay; assay type: cell-based; conditions: hepg2, 48 h
[10] = Iron chelating activity in ammonium acetate buffer assessed as inhibition of [Fe(ferrozine)3]2+ formation at 100 uM at pH 6.7 measured after 10 mins by spectrophotometric analysis
Method in brief: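 Ferrozine assay in ammonium acetate buffer pH 6.7. Compound (100 μM) plus ammonium iron(II) sulfate (20 μM) for 10 min, read at 562 nm. Ferrozine was added, incubated 10 min at 37 °C, and re-read at 562 nm. The first reading was subtracted, with a DMSO blank and EDTA = 100%. Three experiments.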

Liver [11] = assay: Antioxidant activity in rat liver mitochondria assessed as inhibition of ADP/FeSO4-induced lipid peroxidation at 5 uM preincubated for 5 mins followed by ADP/FeSO4 addition; assay type: functional
Method in brief: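 Rat liver mitochondria (2 mg) in 100 mM KCl, 10 mM Tris-HCl pH 7.6, with glutamate/malate (5/2.5 mM) at 37 °C. After 5 min with compound (5 μM), peroxidation was started with ADP/0.1 mM FeSO4. The lag phase of O2 consumption was measured by Clark electrode and expressed as % of control. Six experiments.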

Liver [12] = assay: Decrease in oxidative phosphorylation efficiency in rat liver mitochondria assessed as reduction in coupling between ATP systhesis and oxygen consumption after 5 mins in presence of succinate; assay type: functional; method in brief: as §3
HepG2 [13] = assay: Antioxidant activity in human HepG2 cells assessed as reduction in H2O2-induced cell toxicity at 100 uM preincubated for 1 hr followed by H2O2 addition for 48 hrs by SRB assay; assay type: functional, cell-based; method in brief: as §4
HepG2 [14] = assay: Cytotoxicity against human HepG2 cells assessed as depletion of intracellular GSH content at 100 uM after 48 hrs by HPLC analysis; assay type: cell-based; conditions: hepg2, 48 h
Method in brief: (§5)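 HepG2 cells (4 × 10^5 per 100 mm dish) were incubated 48 h, collected and stored at −80 °C in PBS. Reduced GSH was measured by reverse-phase HPLC with detection at 515 nm and expressed as nmol GSH/μg protein. Four experiments.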

Liver [15] = assay: Decrease in oxidative phosphorylation efficiency in rat liver mitochondria assessed as reduction in respiratory control ratio after 5 mins in presence of glutamate/malate; assay type: functional; method in brief: as §3
Liver [16] = assay: Induction of basal oxygen consumption under nonphosphorylative conditions in rat liver mitochondria after 5 mins in presence of succinate; assay type: functional; method in brief: as §3
HepG2 [17] = assay: Cytotoxicity against human HepG2 cells assessed as mitochondrial depolarization at 100 uM after 48 hrs TMRM-staining based epifluorescence microscopic analysis; assay type: cell-based; conditions: hepg2, 48 h; method in brief: as §2
[18] = Antioxidant activity assessed as ABTS radical scavenging activity measured each minute for 15 mins by spectrophotometric analysis; assay type: functional
Method in brief: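 ABTS•+ generated from 7 mM ABTS plus potassium persulfate, held 16 h dark at room temperature, then diluted in ethanol to absorbance 0.72 ± 0.02. Ethanolic test solutions (10–500 μM) were added to radical solution in triplicate. Inhibition was taken against an ethanol blank (100% radical), and IC50 was read from dose–response curves.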

Liver [19] = assay: Induction of ADP-stimulated respiration in rat liver mitochondria after 5 mins in presence of glutamate/malate; assay type: functional; method in brief: as §3
Liver [20] = assay: Increase in oligomycin-inhibited respiration in rat liver mitochondria after 5 mins in presence of succinate; assay type: functional; method in brief: as §3
[21] = Antioxidant activity assessed as DPPH radical scavenging activity measured every minute for 45 mins; assay type: functional
Method in brief: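 DPPH• ethanolic solution diluted to absorbance 0.72 ± 0.02 at 515 nm. Ethanolic test solutions (50–500 μM) were added in triplicate and read at 515 nm. Inhibition was taken against an ethanol blank (100% radical), and IC50 was read from dose–response curves.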

Liver [22] = assay: Decrease in oxidative phosphorylation efficiency in rat liver mitochondria assessed as reduction in coupling between ATP systhesis and oxygen consumption after 5 mins in presence of glutamate/malate; assay type: functional; method in brief: as §3
[23] = Lipophilicity of compound in Ag/AgCl-NaCl containing PET membrane assessed as tranfer potential at pH 7; assay type: physicochemical
Method in brief: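 Transfer across a liquid–liquid interface on a microporous PET membrane, with 1,6-dichlorohexane organic phase containing BTPPATPBCl. A gelled 2 mM BTPPACl + 2 mM NaCl reference was used, with 10 mM Tris-HCl pH 7.0 aqueous electrolyte.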

[24] = Redox potential of compound in Ag/AgCl-NaCl containing phosphate buffer at 0.1 mM at pH 7.4 by cyclic voltammetric analysis
Method in brief: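 Voltammetry used a glassy carbon working electrode, Pt counter and Ag/AgCl reference. Compound was at 0.1 mM final (10 mM ethanolic stock) in pH 7.4 potassium phosphate electrolyte.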

Liver [25] = assay: Induction of ADP-stimulated respiration in rat liver mitochondria after 5 mins in presence of succinate; assay type: functional; method in brief: as §3
Liver [26] = assay: Induction of basal respiration in rat liver mitochondria measured 5 mins after ADP phosphorylation in presence of glutamate/malate; assay type: functional; method in brief: as §3
Liver [27] = assay: Increase in oligomycin-inhibited respiration in rat liver mitochondria after 5 mins in presence of glutamate/malate; assay type: functional; method in brief: as §3
Liver [28] = assay: Induction of basal oxygen consumption under nonphosphorylative conditions in rat liver mitochondria after 5 mins in presence of glutamate/malate; assay type: functional; method in brief: as §3
HepG2 [29] = assay: Cytotoxicity against human HepG2 cells assessed as reduction in cell density at >2.5 uM after 48 hrs by SRB assay; assay type: cell-based; conditions: hepg2, 48 h
HepG2 [30] = assay: Cytotoxicity against human HepG2 cells assessed as mitochondrial depolarization at 2.5 uM after 48 hrs TMRM-staining based epifluorescence microscopic analysis; assay type: cell-based; conditions: hepg2, 48 h; method in brief: as §2
Liver [31] = assay: Induction of membrane hyperpolarization in rat liver mitochondria assessed as change in repolarization potential at 2.5 uM; assay type: functional
Method in brief: (§6)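 Safranine (5 μM) fluorescence (ex 495/em 586 nm) at 25 °C. Rat liver mitochondria (0.5 mg/2 mL) were in 200 mM sucrose, 1 mM KH2PO4, 10 mM Tris pH 7.4, 10 μM EGTA with glutamate/malate or succinate, after 5 min with 2.5–10 μM. ADP 25 nmol depolarised, then FCCP 1 μM was added. A valinomycin calibration in K+-free medium was used, five experiments.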

HepG2 [32] = assay: Cytotoxicity against human HepG2 cells assessed as depletion of intracellular GSH content at 2.5 uM after 48 hrs by HPLC analysis; assay type: cell-based; conditions: hepg2, 48 h; method in brief: as §5
HepG2 [33] = assay: Antioxidant activity in human HepG2 cells assessed as reduction in FeSO4-induced cell toxicity at 2.5 uM preincubated for 1 hr followed by FeSO4 addition for 48 hrs by SRB assay; assay type: functional, cell-based; method in brief: as §4
HepG2 [34] = assay: Cytotoxicity against human HepG2 cells assessed as chromatin condensation at 2.5 uM after 48 hrs Hoechst 33342-staining based epifluorescence microscopic analysis; assay type: cell-based; conditions: hepg2, 48 h; method in brief: as §2
[35] = Induction of mPTP in energized rat liver mitochondria at 2.5 to 10 uM after 5 mins in presence of succinate by spectrophotometric analysis
HepG2 [36] = assay: Antioxidant activity in human HepG2 cells assessed as reduction in H2O2-induced cell toxicity at 2.5 uM preincubated for 1 hr followed by H2O2 addition for 48 hrs by SRB assay; assay type: functional, cell-based; method in brief: as §4
HepG2 [37] = assay: Antioxidant activity in human HepG2 cells assessed as intracellular GSH content per ug of protein at 2.5 uM after 48 hrs by HPLC analysis (reference value: 17.81 nmol); assay type: functional
Rattus norvegicus = species: Rattus norvegicus; assay: Inhibition of mPTP in energized rat liver mitochondria at 2.5 to 10 uM after 5 mins in presence of succinate by spectrophotometric analysis
Liver [38] = assay: Inhibition of ADP-induced membrane depolarization in succinate energized rat liver mitochondria at 5 uM preincubated for 5 mins followed by ADP addition measured by safranine-based spectrofluorometric analysis; assay type: functional, tissue-based; method in brief: as §6

Structure (SMILES) | Ratio (Liver [1]) | IC50 [2] [µM] | Activity (Liver [4]) | Drug uptake (Liver [5]) [mM] | Drug uptake (Liver [6]) [µM] | inhibition (Liver [11]) | Activity (Liver [12]) | Activity (Liver [15]) | Activity (Liver [16]) | IC50 [18] [µM] | Activity (Liver [19]) | Activity (Liver [20]) | IC50 [21] [µM] | Activity (Liver [22]) | Activity [23] [V] | Activity [24] [V] | Activity (Liver [25]) | Activity (Liver [26]) | Activity (Liver [27]) | Activity (Liver [28]) | also measured
CS(=O)(=O)[O-].O=C(/C=C/c1cc(O)c(O)c(O)c1)NCCCCCC[P+](c1ccccc1)(c1ccccc1)c1ccccc1 | 2100 | 3.1 | Dose-dependent effect | 2 | 2.4 | Active | Dose-dependent effect | Dose-dependent effect | Dose-dependent effect | 12.2 | Dose-dependent effect | Dose-dependent effect | 19 | Dose-dependent effect | 0.498 | 0.034 | Dose-dependent effect | Dose-dependent effect | Dose-dependent effect | Dose-dependent effect | Activity (HepG2 [3]): Non-Toxic; inhibition (HepG2 [7]): Active; Activity (HepG2 [8]): 26.94 nmol; Activity (HepG2 [9]): Non-Toxic; inhibition [10]: Active; inhibition (HepG2 [13]): Active; Activity (HepG2 [14]): Non-Toxic; Activity (HepG2 [17]): Non-Toxic
CS(=O)(=O)[O-].O=C(/C=C/c1ccc(O)c(O)c1)NCCCCCCCCCC[P+](c1ccccc1)(c1ccccc1)c1ccccc1 | 2700 | 2.7 | Dose-dependent effect | 4.7 | 1.9 | Active | Dose-dependent effect | Dose-dependent effect | Dose-dependent effect | 23.5 | Dose-dependent effect | Dose-dependent effect | 25.9 | Dose-dependent effect | 0.291 | 0.174 | Dose-dependent effect | Dose-dependent effect | Dose-dependent effect | Dose-dependent effect | Activity (HepG2 [29]): Toxic; Activity (HepG2 [30]): Non-Toxic; Activity (Liver [31]): 10 mV; Activity (HepG2 [32]): Non-Toxic; inhibition (HepG2 [33]): Active; Activity (HepG2 [34]): Non-Toxic; Activity [35]: Non-Toxic; inhibition (HepG2 [36]): Active; Activity (HepG2 [37]): 20.85 nmol; inhibition (Rattus norvegicus): Active; inhibition (Liver [38]): Active
